Experimental data from PubChem BioAssay AID1738 (Vanderbilt High Throughput Screening Facility, 2009).
Inconclusive results are not listed. Active and inactive are the calls of the source.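 The calls were made as follows: active = dose curve fitted or showing a partial trend in at least two of three replicates; inactive = fewer than two replicates fitted or trending.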

System: parental HEK293, Na-free buffer, Tl+ flux FluoZin2
Assay: native HEK Tl+ uptake potency without sodium – HEK cells, counterscreen 3, counter-screen for KCC2 modulator project, dose response (AID 1738)
In short: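 Assay system – parental HEK cells, FluoZin2-AM dye · Probe or stimulus – thallium stimulus, pH 7.3 · Dosing – 11 points, 3-fold steps, from 30 µM · Detection – fluorescence, 480/540 nm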

SMILES | EC50
NC(=S)N=Nc1c(O)n(Cc2ccccc2)c2ccccc12 | 71.9 nM (inactive)
Cc1onc(-c2ccccc2Cl)c1C(=O)NC(=S)Nc1ccc(C(C)C)cc1 | 262 nM
O=c1c2ccccc2[nH]c(=S)n1CCN1CCC(=C(c2ccc(F)cc2)c2ccc(F)cc2)CC1 | 4820 nM (inactive)
CCOc1cccc(C(=O)NC(=S)Nc2cccc(C)c2)c1 | 345 nM
COc1cc(NC(=S)NC(=O)c2ccco2)ccc1NC(=O)C(C)C | 3630 nM (inactive)
Oc1ccccc1/C=N/Nc1nc2ccccc2o1 | 9460 nM (inactive)
COC(=O)[C@@H](NC(=O)O[C@@H]1C(=O)c2ccc(OC)cc2O[C@H]1c1cccc(C(F)(F)F)c1)C(C)C | 8160 nM (inactive)
O=C1OC(c2ccc(O)cc2)(c2ccc(O)cc2)c2ccccc21 | 15400 nM (inactive)
N=C1SCC(=O)N1c1ncc(Cc2cccc(Cl)c2)s1 | 4430 nM (inactive)
Fc1cccc(F)c1/C=N/NC(=S)Nc1cccnc1 | 8330 nM (inactive)
CNC(=O)C(=O)Nc1nc(C23CC4CC(CC(C4)C2)C3)cs1 | 61.1 nM
O=C(NC(=S)Nc1nc(-c2cccc([N+](=O)[O-])c2)cs1)c1cc(Cl)ccc1Cl | 22400 nM (inactive)
COc1ccc(N2C(=S)N=C(Nc3cccc(C)c3)C23CCCCC3)cc1 | 920 nM
CC(C)c1ccc(OCC(=O)NNC(=O)c2cnccn2)cc1 | 16400 nM (inactive)
COc1ccccc1N1CCN(C(=S)NC(=O)/C=C/c2ccccc2)CC1 | 1140 nM (inactive)
